# Source: PubChem BioAssay
# MrgX1 allo act: human MrgX1 positive allosteric modulation, primary screen; Q96LB2; MrgX1-HEK293, Fluo-4 calcium flux, FDSS; hits give high values; B-score at 10 µM; 310,000 tested, 0.63% active; AID 588675;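 active = plate-corrected calcium response at least 3 library SD above typical, normal starting fluorescence, not activating the receptor alone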;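 also: compound read alongside a low EC10 to EC30 dose of BAM8-22 agonist; peak minus trough fluorescence over baseline measured at the second addition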
# Target sequence (Q96LB2 whole entry, looked up): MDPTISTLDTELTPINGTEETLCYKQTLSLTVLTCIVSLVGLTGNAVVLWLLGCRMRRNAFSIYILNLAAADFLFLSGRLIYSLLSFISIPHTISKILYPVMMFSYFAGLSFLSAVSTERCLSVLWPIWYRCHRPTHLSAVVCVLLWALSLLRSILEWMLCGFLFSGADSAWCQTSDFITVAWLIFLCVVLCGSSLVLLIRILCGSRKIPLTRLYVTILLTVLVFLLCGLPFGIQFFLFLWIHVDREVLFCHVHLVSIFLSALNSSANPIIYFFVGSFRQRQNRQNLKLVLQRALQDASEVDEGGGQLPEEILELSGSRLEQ
# MrgX1 agonist: activates human MrgX1 receptor signaling. B-score at 10 µM. Q96LB2. AID 588627. MrgX1-HEK293 cells, Fluo-4 calcium fluorescence, agonist mode; hits give high values. 310,000 tested, 0.44% active;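 active = calcium response B-score plate-corrected fluorescence ratio at least 3 library SD, with starting fluorescence B-score inside 5 SD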
#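 Material – MrgX1-expressing HEK293 cells · Input – 15,000 cells seeded per well · Dosing – compound as first of three additions · Times – overnight seeding, then 1 h dark dye loading · Measured by – kinetic Fluo-4 NW fluorescence of intracellular calcium · Read-out – B-scored fluorescence response ratio · Benchmarks – positive and negative control wells on each plate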
# RGS4 inh: inhibitors of human RGS4; P49798; HEK293 M3R/RGS4 inducible, Fluo-4 calcium flux; hits give high values; triggered by carbachol at its EC20; B-score at 10 µM; 310,000 tested, 0.45% active; AID 463165;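 active = B-score, a plate-corrected calcium signal, over three deviations above library mean, with baseline fluorescence within five deviations of library mean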;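 also: RGS4 expression induced by doxycycline in cells with stable M3 receptor; B-score is computed from the integrated fluorescence ratio over baseline after carbachol; higher B-score means a larger calcium signal and so more RGS4 inhibition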
# Target sequence (P49798 whole entry, looked up): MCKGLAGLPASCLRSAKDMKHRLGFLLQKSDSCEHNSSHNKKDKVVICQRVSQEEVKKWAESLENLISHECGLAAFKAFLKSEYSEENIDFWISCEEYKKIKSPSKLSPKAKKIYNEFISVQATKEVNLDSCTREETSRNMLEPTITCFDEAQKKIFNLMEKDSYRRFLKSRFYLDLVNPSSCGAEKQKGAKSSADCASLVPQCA
# MrgX1 antag: human MrgX1 receptor antagonism, primary screen; Q96LB2; MRGX1-HEK293 calcium flux, Fluo-4, BAM8-22 antagonism; hits give low values; B-score at 10 µM; 310,000 tested, 1.3% active; AID 588676;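 active = calcium-response B-score plate-corrected more than 3 library SD below zero, starting fluorescence within 5 deviations, no agonist response on first addition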;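 also: peak minus trough fluorescence over baseline after final BAM8-22 challenge near maximal dose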
# RGS4 pot: potentiators or activators of RGS4; HEK293 M3R/inducible RGS4, carbachol calcium flux Fluo4; hits give low values; B-score at 10 µM; 310,000 tested, 0.92% active; AID 463111;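 active = B-score of the integrated calcium signal more than 4 SD below the library mean, with starting fluorescence not abnormally high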;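 also: negative B-score means reduced calcium response which marks RGS4 activation or potentiation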
#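 System: HEK293 FlpIn-TREx cells, stable M3R, doxycycline-inducible RGS4. Timing: overnight RGS4 induction, 30 min dye load 37 °C, 20 min compound RT. Also added: carbachol, ECmax concentration. Measured by: Fluo4 fluorescence kinetic imaging of calcium. Evaluation: integrated calcium ratio converted to B score.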
# RGS4 activ val: RGS4 activation, validation assay. shares compounds with RGS4 pot. HEK293 M3R/RGS4 inducible, carbachol calcium flux Fluo4. inhibition, % at 10 µM. 1,100 tested, 89% active. AID 602282;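 active = inhibition above 3 SD of the buffer control wells, cut at about 41% in these data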;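 also: signal is the integrated peak-minus-minimum Fluo4 fluorescence over baseline ratio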
# M3R Ca counter: activity in cells without induced RGS4 expression. shares compounds with RGS4 pot. HEK293 M3R non-induced RGS4, Fluo4 calcium flux; after carbachol challenge at its EC90. inhibition, % at 10 µM. 1,100 tested, 82% active. AID 602283;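 active = inhibition exceeding 3 SD of buffer-only control wells, cut at about 26% in these data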;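 also: percent drop in integrated peak-minus-baseline over baseline Fluo4 ratio after carbachol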
# * hit, by the source's call; i = inactive; x = not tested or not shown. In the library only some 3.5% were active in any assay of this set; here they are far more common.
SMILES,MrgX1 allo act,MrgX1 agonist,RGS4 inh,MrgX1 antag,RGS4 pot,RGS4 activ val,M3R Ca counter
CCOc1ccc2c(c1)sc(N)[n+]2Cc1cc(C)cc2cccnc12,i,i,i,i,-11*,90*,46*
Cc1ccc(C)c(NC(=O)C(Sc2nc3ccccc3c(=O)n2CC(C)C)c2ccccc2)c1 (configuration not stated),i,i,i,i,-7.3*,x,x
C=CCn1c2ccccc2n2nc(C)c(=O)nc12,i,i,i,i,i,x,x
CC(C)=CCc1c(O)ccc2c1OC(c1ccc(O)c(O)c1)CC2=O (configuration not stated),i,i,i,i,-8.7*,93*,78*
Cc1ccc2cc(CN(C(=O)c3ccco3)c3cccc(C)c3C)c(=O)[nH]c2c1,i,i,i,i,i,x,x
O=C(OCCN1CCCC1)C1(c2ccccc2)CCCC1,x,x,i,x,-9.3*,94*,93*
CC12CCC(=O)N1C(C(=O)N1CCN(S(=O)(=O)c3cccc(C(F)(F)F)c3)CC1)CS2 (configuration not stated),i,i,i,i,i,x,x
O=C(Cc1c(Cl)cccc1Cl)NC1=NCCS1,i,i,i,i,i,x,x
Cc1cc(=O)n2c3ccccc3n(CC(O)CN3CCN(Cc4ccccc4)CC3)c2c1C#N (configuration not stated),i,i,i,i,-10*,74*,43*
Cc1nnc2ccc(-c3ccc(NS(=O)(=O)c4ccccc4F)cc3)nn12,i,i,i,i,i,x,x
COc1ccc(-c2nnc3n2CCCCC3)cc1OC,i,i,i,i,i,x,x
C/C(CCN1CCc2nc(-c3ccccc3)c(-c3ccccc3)cc2C1)=N\O[C@@H](C)c1cn([C@H](CO)Cc2ccccc2)nn1,i,i,i,i,-8.9*,x,x
CCCN1CCN(c2ncnc3scc(C4COc5ccccc5O4)c23)CC1 (configuration not stated),i,i,i,i,-12*,92*,62*
Cc1cccc(C)c1NC(=O)CN(C)C(=O)C1CCN(c2ncnc3sc(C)c(C)c23)CC1,i,i,i,i,i,x,x
CCOC(=O)c1c(NC(C)=O)sc2c(OCCN(CC)CC)c(Br)ccc12,i,i,i,i,-10*,90*,39*
COC(=O)c1ccccc1NC(=O)c1cn(-c2ccc(C)c(C)c2)c(=O)c2ccccc12,i,i,i,i,-11*,76*,84*
Cc1ccc(C(=O)N(CCc2ccccc2)Cc2ccccc2)cc1S(=O)(=O)N1CCCCC1,i,i,i,i,-8.5*,91*,50*
O=C(/C=C/c1ccco1)NC(=S)Nc1ccccc1,13*,i,i,i,i,x,x
CCOc1ccc(NC(=O)c2cc(=O)[nH]c3ccccc23)cc1,i,i,i,i,i,x,x
COc1ccccc1-n1cnnc1SCc1csc(-c2ccccc2)n1,i,i,x,i,x,x,x
CN1CCN(C2=Cc3ccccc3Sc3cc(F)ccc32)CC1,8.2*,i,i,i,-12*,92*,94*
C/C(=N\NC(=O)c1ccc(CN2CCc3ccccc3C2)cc1)c1ccccc1O,i,i,i,-5*,-14*,94*,96*
Cc1cc(OCCCCCN2CCCC2)ccc1Cl,i,i,i,i,-9.5*,80*,27*
CN(C(=O)c1ccc(OC2CCN(CCc3ccccc3)CC2)cc1)C1CCCCC1,i,i,i,i,-8.9*,0,0
O=C(O)CCCN1C(=O)/C(=C/c2ccncc2)SC1=S,i,i,i,i,i,x,x
SMILES,MrgX1 allo act,MrgX1 agonist,RGS4 inh,MrgX1 antag,RGS4 pot,RGS4 activ val,M3R Ca counter
Cc1nc(-c2ccc(F)cc2)c(CC(=O)N(C)CC(=O)Nc2ccc(Br)cc2C)s1,i,i,i,i,i,x,x
CC(/C=N/n1c(-c2n[nH]c3c2CCC3)n[nH]c1=S)=C\c1ccco1,i,i,i,i,-9*,93*,90*
CCOC(=O)c1ccc(NC(=S)N2CCCC(C)C2)cc1 (configuration not stated),i,i,i,i,-8.9*,79*,26*
O=C(CN1C(=O)CSc2ncccc21)Nc1cccc(Cl)c1,i,i,i,i,i,x,x
Cn1ccc(C(=O)Nc2cccnc2Cl)n1,x,x,i,x,i,x,x
Cc1ccc(/C=C2\SC(=S)N(c3cccnc3)C2=O)o1,i,i,i,i,i,x,x
CC(CN1CCOCC1)OC(=O)C(C)(c1ccccc1)c1ccccc1 (configuration not stated),i,i,i,i,i,x,x
COCCCNC(=O)N1c2ccccc2Sc2ccccc21,i,i,i,i,i,x,x
Cc1ccc(C(C(=O)NCC2CCCO2)N(C(=O)c2snc(C(N)=O)c2N)c2ccc(C)c(C)c2)o1 (configuration not stated),i,i,i,i,i,x,x
CCN(Cc1ccccc1)Cc1ccc(OCc2ccccc2)cc1,i,i,i,i,-8.3*,93*,70*
CC[N+]1(C)CCC(=C2c3ccccc3CC(=O)c3sccc32)CC1 (configuration not stated),i,i,i,-6.7*,-11*,95*,84*
O=C(O)CCCCCN1C(=O)/C(=C/c2ccncc2)SC1=S,i,32*,i,i,i,x,x
CCN1CCN(C(=O)c2ccc3nc(-c4ccccc4)c(-c4ccccc4)nc3c2)CC1,i,i,i,i,-9.4*,73*,84*
O=C(c1ccc2c(Cl)c3c(nc2c1)CCCC3)N1CCN(c2ccc(F)cc2)CC1,i,i,i,i,-9.2*,92*,86*
COC(=O)c1cc2occc2n1Cc1nc(-c2cccc(Cl)c2)oc1C,i,i,i,i,-8.9*,94*,83*
